# According to ChEMBL document CHEMBL4715736, “Identification of anticancer agents based on the thieno[2,3-b]pyridine and 1H-pyrazole molecular scaffolds” (2016):
# What was measured:
# Type in all cases: functional
# CCRF-CEM [1] = experiment: Growth inhibition of human CCRF-CEM cells assessed as cell growth at 0.01 uM incubated for 48 hrs by sulforhodamine B assay relative to control; conditions: read-out: Activity
# Procedure, shortened: (§1)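 NCI Developmental Therapeutics Program NCI60 panel. Compounds that were active in the 10 µM one-dose screen went on to dose–response testing. Growth at each concentration is expressed relative to untreated control (100%). GI50 (concentration giving 50% of maximal inhibition of proliferation) and TGI (concentration giving total growth inhibition) were derived from the curves.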
# K562 = experiment: Growth inhibition of human K562 cells assessed as cell growth at 0.01 uM incubated for 48 hrs by sulforhodamine B assay relative to control; conditions: read-out: Activity
# NCI-H226 = experiment: Growth inhibition of human NCI-H226 cells assessed as cell growth at 0.01 uM incubated for 48 hrs by sulforhodamine B assay relative to control; conditions: read-out: Activity
# HCC 2998 [2] = experiment: Growth inhibition of human HCC 2998 cells assessed as cell growth at 0.01 uM incubated for 48 hrs by sulforhodamine B assay relative to control; conditions: read-out: Activity; procedure, shortened: as §1
# KM12 [3] = experiment: Growth inhibition of human KM12 cells assessed as cell growth at 0.01 uM incubated for 48 hrs by sulforhodamine B assay relative to control; conditions: read-out: Activity
# MDA-MB-435 = experiment: Growth inhibition of human MDA-MB-435 cells assessed as cell growth at 0.01 uM incubated for 48 hrs by sulforhodamine B assay relative to control; conditions: read-out: Activity
# CAKI-1 = experiment: Growth inhibition of human CAKI-1 cells assessed as cell growth at 0.01 uM incubated for 48 hrs by sulforhodamine B assay relative to control; conditions: read-out: Activity; procedure, shortened: as §1
# RXF 393 = experiment: Growth inhibition of human RXF 393 cells assessed as cell growth at 0.01 uM incubated for 48 hrs by sulforhodamine B assay relative to control; conditions: read-out: Activity
# SN12C [4] = experiment: Growth inhibition of human SN12C cells assessed as cell growth at 0.01 uM incubated for 48 hrs by sulforhodamine B assay relative to control; conditions: read-out: Activity
# UO-31 = experiment: Growth inhibition of human UO-31 cells assessed as cell growth at 0.01 uM incubated for 48 hrs by sulforhodamine B assay relative to control; conditions: read-out: Activity
# MDA-MB-468 [5] = experiment: Growth inhibition of human MDA-MB-468 cells assessed as cell growth at 0.01 uM incubated for 48 hrs by sulforhodamine B assay relative to control; conditions: read-out: Activity
# SR = experiment: Growth inhibition of human SR cells assessed as cell growth at 0.1 uM incubated for 48 hrs by sulforhodamine B assay relative to control; conditions: read-out: Activity
# HCC 2998 [6] = experiment: Growth inhibition of human HCC 2998 cells assessed as cell growth at 0.1 uM incubated for 48 hrs by sulforhodamine B assay relative to control; conditions: read-out: Activity; procedure, shortened: as §1
# HCT-15 = experiment: Growth inhibition of human HCT-15 cells assessed as cell growth at 0.1 uM incubated for 48 hrs by sulforhodamine B assay relative to control; conditions: read-out: Activity
# SK-MEL-2 = experiment: Growth inhibition of human SK-MEL-2 cells assessed as cell growth at 0.1 uM incubated for 48 hrs by sulforhodamine B assay relative to control; conditions: read-out: Activity
# UACC-62 = experiment: Growth inhibition of human UACC-62 cells assessed as cell growth at 0.1 uM incubated for 48 hrs by sulforhodamine B assay relative to control; conditions: read-out: Activity
# SK-OV-3 [7] = experiment: Growth inhibition of human SK-OV-3 cells assessed as cell growth at 0.1 uM incubated for 48 hrs by sulforhodamine B assay relative to control; conditions: read-out: Activity
# SN12C [8] = experiment: Growth inhibition of human SN12C cells assessed as cell growth at 0.1 uM incubated for 48 hrs by sulforhodamine B assay relative to control; conditions: read-out: Activity
# PC-3 = experiment: Growth inhibition of human PC-3 cells assessed as cell growth at 0.1 uM incubated for 48 hrs by sulforhodamine B assay relative to control; conditions: read-out: Activity
# BT-549 = experiment: Growth inhibition of human BT-549 cells assessed as cell growth at 0.1 uM incubated for 48 hrs by sulforhodamine B assay relative to control; conditions: read-out: Activity
# RPMI-8226 = experiment: Growth inhibition of human RPMI-8226 cells assessed as cell growth at 1 uM incubated for 48 hrs by sulforhodamine B assay relative to control; conditions: read-out: Activity
# HCC 2998 [9] = experiment: Growth inhibition of human HCC 2998 cells assessed as cell growth at 1 uM incubated for 48 hrs by sulforhodamine B assay relative to control; conditions: read-out: Activity; procedure, shortened: as §1
# KM12 [10] = experiment: Growth inhibition of human KM12 cells assessed as cell growth at 1 uM incubated for 48 hrs by sulforhodamine B assay relative to control; conditions: read-out: Activity
# LOX IMVI = experiment: Growth inhibition of human LOX IMVI cells assessed as cell growth at 1 uM incubated for 48 hrs by sulforhodamine B assay relative to control; conditions: read-out: Activity
# SK-MEL-28 = experiment: Growth inhibition of human SK-MEL-28 cells assessed as cell growth at 1 uM incubated for 48 hrs by sulforhodamine B assay relative to control; conditions: read-out: Activity
# SK-MEL-5 = experiment: Growth inhibition of human SK-MEL-5 cells assessed as cell growth at 1 uM incubated for 48 hrs by sulforhodamine B assay relative to control; conditions: read-out: Activity
# Hs-578T = experiment: Growth inhibition of human Hs-578T cells assessed as cell growth at 1 uM incubated for 48 hrs by sulforhodamine B assay relative to control; conditions: read-out: Activity
# HCC 2998 [11] = experiment: Growth inhibition of human HCC 2998 cells assessed as cell growth at 100 uM incubated for 48 hrs by sulforhodamine B assay relative to control; conditions: read-out: Activity; procedure, shortened: as §1
# SNB-75 = experiment: Growth inhibition of human SNB-75 cells assessed as cell growth at 100 uM incubated for 48 hrs by sulforhodamine B assay relative to control; conditions: read-out: Activity
# U-251 = experiment: Growth inhibition of human U-251 cells assessed as cell growth at 100 uM incubated for 48 hrs by sulforhodamine B assay relative to control; conditions: read-out: Activity
# OVCAR-8 = experiment: Growth inhibition of human OVCAR-8 cells assessed as cell growth at 100 uM incubated for 48 hrs by sulforhodamine B assay relative to control; conditions: read-out: Activity
# CCRF-CEM [12] = experiment: Growth inhibition of human CCRF-CEM cells incubated for 48 hrs by sulforhodamine B assay; procedure, shortened: as §1
# SK-OV-3 [13] = experiment: Growth inhibition of human SK-OV-3 cells incubated for 48 hrs by sulforhodamine B assay; conditions: for CC50: read-out: LC50 (the source's name)
# Procedure, shortened: (§2)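 NCI DTP 60-line human tumour panel. Dose-response curves were run only for ligands active in the initial 10 µM screen. GI50 (concentration giving 50% of maximal inhibition of proliferation) and TGI (concentration giving total growth inhibition) were derived from these curves.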
# TK-10 = experiment: Growth inhibition of human TK-10 cells incubated for 48 hrs by sulforhodamine B assay; conditions: for CC50: read-out: LC50 (the source's name); procedure, shortened: as §2
# MDA-MB-468 [14] = experiment: Growth inhibition of human MDA-MB-468 cells incubated for 48 hrs by sulforhodamine B assay; conditions: for CC50: read-out: LC50 (the source's name)
# Procedure, shortened: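 NCI60 panel at the NCI Developmental Therapeutics Program. Only compounds active in the 10 µM screen went to dose-response testing. GI50, the concentration giving 50% of maximal inhibition of proliferation, and TGI, the concentration giving total growth inhibition, were derived from the dose-response curves.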
structure (smiles),measurement,setting,value
Cc1cc(C)c(NC(=O)c2sc3nc4c(cc3c2N)CN(Cc2ccccc2)CC4)c(C)c1,growth at 0.01 µM,CCRF-CEM [1],100%
same,growth at 0.01 µM,K562,108%
same,growth at 0.01 µM,NCI-H226,92%
same,growth at 0.01 µM,HCC 2998 [2],105%
same,growth at 0.01 µM,KM12 [3],98%
same,growth at 0.01 µM,MDA-MB-435,92%
same,growth at 0.01 µM,CAKI-1,88%
same,growth at 0.01 µM,RXF 393,92%
same,growth at 0.01 µM,SN12C [4],104%
same,growth at 0.01 µM,UO-31,91%
same,growth at 0.01 µM,MDA-MB-468 [5],99%
same,growth at 0.1 µM,SR,103%
same,growth at 0.1 µM,HCC 2998 [6],98%
same,growth at 0.1 µM,HCT-15,93%
same,growth at 0.1 µM,SK-MEL-2,113%
same,growth at 0.1 µM,UACC-62,97%
same,growth at 0.1 µM,SK-OV-3 [7],98%
same,growth at 0.1 µM,SN12C [8],101%
same,growth at 0.1 µM,PC-3,93%
same,growth at 0.1 µM,BT-549,91%
same,growth at 1 µM,RPMI-8226,87%
same,growth at 1 µM,HCC 2998 [9],103%
same,growth at 1 µM,KM12 [10],87%
same,growth at 1 µM,LOX IMVI,99%
same,growth at 1 µM,SK-MEL-28,70%
same,growth at 1 µM,SK-MEL-5,59%
same,growth at 1 µM,Hs-578T,76%
same,growth at 100 µM,HCC 2998 [11],-21%
same,growth at 100 µM,SNB-75,-9%
same,growth at 100 µM,U-251,-43%
same,growth at 100 µM,OVCAR-8,14%
same,GI50,CCRF-CEM [12],3.16 µM
same,LC50,CCRF-CEM [12],> 100 µM
same,TGI,CCRF-CEM [12],59.7 µM
same,GI50,SK-OV-3 [13],5.35 µM
same,TGI,SK-OV-3 [13],> 100 µM
same,CC50,SK-OV-3 [13],> 100 µM
same,GI50,TK-10,5.06 µM
same,TGI,TK-10,> 100 µM
same,CC50,TK-10,> 100 µM
same,GI50,MDA-MB-468 [14],1.78 µM
same,TGI,MDA-MB-468 [14],88.7 µM
same,CC50,MDA-MB-468 [14],> 100 µM
COc1cccc(NC(=O)c2sc3nc4c(cc3c2N)CN(Cc2ccccc2)CC4)c1,growth at 0.01 µM,CCRF-CEM [1],99%
same,growth at 0.01 µM,K562,106%
same,growth at 0.01 µM,NCI-H226,93%
same,growth at 0.01 µM,HCC 2998 [2],97%
same,growth at 0.01 µM,KM12 [3],100%
same,growth at 0.01 µM,MDA-MB-435,93%
same,growth at 0.01 µM,CAKI-1,87%
same,growth at 0.01 µM,RXF 393,97%
same,growth at 0.01 µM,SN12C [4],95%
same,growth at 0.01 µM,UO-31,92%
same,growth at 0.01 µM,MDA-MB-468 [5],92%
same,growth at 0.1 µM,SR,99%
same,growth at 0.1 µM,HCC 2998 [6],98%
same,growth at 0.1 µM,HCT-15,95%
same,growth at 0.1 µM,SK-MEL-2,112%
same,growth at 0.1 µM,UACC-62,89%
same,growth at 0.1 µM,SK-OV-3 [7],100%
same,growth at 0.1 µM,SN12C [8],93%
same,growth at 0.1 µM,PC-3,88%
same,growth at 0.1 µM,BT-549,91%
same,growth at 1 µM,RPMI-8226,84%
same,growth at 1 µM,HCC 2998 [9],86%
same,growth at 1 µM,KM12 [10],64%
same,growth at 1 µM,LOX IMVI,86%
same,growth at 1 µM,SK-MEL-28,68%
same,growth at 1 µM,SK-MEL-5,58%
same,growth at 1 µM,Hs-578T,72%
same,growth at 100 µM,HCC 2998 [11],9%
same,growth at 100 µM,SNB-75,-61%
same,growth at 100 µM,U-251,-54%
same,growth at 100 µM,OVCAR-8,-2%
same,GI50,CCRF-CEM [12],29.5 µM
same,LC50,CCRF-CEM [12],> 100 µM
same,TGI,CCRF-CEM [12],> 100 µM
same,GI50,SK-OV-3 [13],2.78 µM
same,TGI,SK-OV-3 [13],14 µM
same,CC50,SK-OV-3 [13],62.5 µM
same,GI50,TK-10,4.82 µM
same,TGI,TK-10,21.6 µM
same,CC50,TK-10,86.8 µM
same,GI50,MDA-MB-468 [14],2.6 µM
same,TGI,MDA-MB-468 [14],61.4 µM
same,CC50,MDA-MB-468 [14],> 100 µM
